Here are results for 20 compounds from ChEMBL document CHEMBL1153878, “Hansch analysis of veratric acid derivatives as antimicrobial agents” (2009).

Molecules are shown by their SMILES. ≈ marks a conversion by molar mass, not a printed value.

What all share (type): functional
For test [1], the system named is Staphylococcus aureus. Nature of the test: Antibacterial activity against Staphylococcus aureus MTCC 1430 by serial dilution method. Further details: -logMIC: scale not given here. The following applies: for MIC: Staphylococcus aureus, MTCC 1430, read-out: MIC. A digest of the protocol: (§1)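 Tube serial dilution in 1 ml sterile double strength nutrient broth I.P., test range […] per ml. Inoculum: […] of a saline suspension at 10⁵ cfu/ml from a fresh 24-h culture, grown in double strength nutrient broth at 37 ± 1 °C. […] Exact MIC refined by further dilution of the stock.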

For test [2], the system named is Bacillus subtilis. Nature of the test: Antibacterial activity against Bacillus subtilis MTCC 2423 by serial dilution method. The arrangement: -logMIC: unit not given here. The following applies: for MIC: Bacillus subtilis, MTCC 2423, read-out: MIC. A digest of the protocol:
as §1

Test [3] has as its system Escherichia coli. Nature of the test: Antibacterial activity against Escherichia coli MTCC 739 by serial dilution method. The arrangement: -logMIC: scale not given here. To be noted: for MIC: Escherichia coli, MTCC 739, read-out: MIC. A digest of the protocol: as §1
Test [4] deals with Candida albicans. Nature of the test: Antifungal activity against Candida albicans MTCC 227 by serial dilution method. Further details: -logMIC: unit not given here. To be noted: for MIC: Candida albicans, MTCC 227, read-out: MIC.
The test system of test [5] is Aspergillus niger. Nature of the test: Antifungal activity against Aspergillus niger MTCC 2425 by serial dilution method. Further details: -logMIC: scale not given here. To be noted: for MIC: Aspergillus niger, MTCC 2425, read-out: MIC.

As to `CCOC(=O)c1ccc(OC)c(OC)c1`, the “-logMIC” value was found to be 0.98 in test [1]; 1.12 in test [2]; 1.02 in test [3]; 1.23 in test [4]; 1.23 in test [5]. Also, the MIC (usually the lowest concentration that inhibits growth of the organism) in test [1] amounted to 22 µg/mL (≈ 105 µM); in test [2], 16 µg/mL (≈ 76.1 µM); in test [3], 20 µg/mL (≈ 95.1 µM); in test [4] it was 12 µg/mL (≈ 57.1 µM); in test [5], 12 µg/mL (≈ 57.1 µM).

With `COc1ccc(C(=O)N2CCOCC2)cc1OC`, the “-logMIC” value in test [1] came to 1.08; in test [2], 1.28; in test [3] it was 1.17; in test [4], 1.37; in test [5], 1.33. The MIC was found to be 21 µg/mL (≈ 83.6 µM) in test [1]; 13 µg/mL (≈ 51.7 µM) in test [2]; 17 µg/mL (≈ 67.7 µM) in test [3]; 11 µg/mL (≈ 43.8 µM) in test [4]; 12 µg/mL (≈ 47.8 µM) in test [5].

Consider `CCNC(=O)c1ccc(OC)c(OC)c1`, for which the “-logMIC” value is 0.95 in test [1]; 1.21 in test [2]; 1.01 in test [3]; 1.31 in test [4]; 1.26 in test [5]. For the same compound, the MIC in test [1] was determined as 23.5 µg/mL (≈ 112 µM); in test [2], 13 µg/mL (≈ 62.1 µM); in test [3] it was 20 µg/mL (≈ 95.6 µM); in test [4], 10 µg/mL (≈ 47.8 µM); in test [5] it was 11.5 µg/mL (≈ 55 µM).

In the case of `COc1ccc(C(=O)Nc2ccccc2Cl)cc1OC`, the “-logMIC” value in test [1] was 1.28; in test [2] it was 1.39; in test [3], 1.23; in test [4], 1.34; in test [5], 1.34. Besides, the minimum inhibitory concentration (MIC) in test [1] amounted to 15 µg/mL (≈ 51.4 µM); in test [2], 12 µg/mL (≈ 41.1 µM); in test [3], 17 µg/mL (≈ 58.3 µM); in test [4] it was 13.5 µg/mL (≈ 46.3 µM); in test [5], 13.5 µg/mL (≈ 46.3 µM).

As for `COc1ccc(C(=O)Nc2cccc(Cl)c2)cc1OC`, the “-logMIC” value was determined as 1.17 in test [1]; 1.39 in test [2]; 1.23 in test [3]; 1.29 in test [4]; 1.32 in test [5]. The MIC in test [1] was 20 µg/mL (≈ 68.6 µM); in test [2] it was 12 µg/mL (≈ 41.1 µM); in test [3] it was 17 µg/mL (≈ 58.3 µM); in test [4], 15 µg/mL (≈ 51.4 µM); in test [5], 14 µg/mL (≈ 48 µM).

On to `COc1ccc(C(=O)NCc2ccccc2)cc1OC`, for which the “-logMIC” value in test [1] amounted to 1.15; in test [2] it was 1.32; in test [3], 1.15; in test [4], 1.32; in test [5] it was 1.36. The MIC in test [1] was 19 µg/mL (≈ 70 µM); in test [2], 13 µg/mL (≈ 47.9 µM); in test [3], 19 µg/mL (≈ 70 µM); in test [4] it was 13 µg/mL (≈ 47.9 µM); in test [5], 12 µg/mL (≈ 44.2 µM).

Turning to `COc1ccc(C(N)=O)cc1OC`, the “-logMIC” value is listed as 0.9 in test [1]; 1.09 in test [2]; 0.95 in test [3]; 1.25 in test [4]; 1.2 in test [5]. Besides, the MIC stood at 23 µg/mL (≈ 127 µM) in test [1]; 15 µg/mL (≈ 82.8 µM) in test [2]; 20 µg/mL (≈ 110 µM) in test [3]; 10 µg/mL (≈ 55.2 µM) in test [4]; 11 µg/mL (≈ 60.7 µM) in test [5].

As for `COc1ccc(C(=O)Oc2cccc3cccnc23)cc1OC`, the “-logMIC” value in test [1] is reported as 1.45; in test [2], 1.53; in test [3], 1.56; in test [4] it was 1.35; in test [5] it was 1.34. Further, the MIC amounted to 11 µg/mL (≈ 35.6 µM) in test [1]; 9 µg/mL (≈ 29.1 µM) in test [2]; 8.5 µg/mL (≈ 27.5 µM) in test [3]; 13.5 µg/mL (≈ 43.6 µM) in test [4]; 14 µg/mL (≈ 45.3 µM) in test [5].

Take `COc1ccc(C(=O)N(C)C)cc1OC`: the “-logMIC” value in test [1] came to 1.08; in test [2], 1.21; in test [3], 1.15; in test [4] it was 1.31; in test [5], 1.31. The MIC is 17 µg/mL (≈ 81.2 µM) in test [1]; 13 µg/mL (≈ 62.1 µM) in test [2]; 15 µg/mL (≈ 71.7 µM) in test [3]; 10 µg/mL (≈ 47.8 µM) in test [4]; 10 µg/mL (≈ 47.8 µM) in test [5].

Consider `CCCCOC(=O)c1ccc(OC)c(OC)c1`, for which the “-logMIC” value in test [1] is recorded as 1.1; in test [2], 1.2; in test [3] it was 1.1; in test [4], 1.2; in test [5], 1.15. For the same compound, the MIC in test [1] was 19 µg/mL (≈ 79.7 µM); in test [2], 15 µg/mL (≈ 63 µM); in test [3], 19 µg/mL (≈ 79.7 µM); in test [4], 15 µg/mL (≈ 63 µM); in test [5], 17 µg/mL (≈ 71.3 µM).

Consider `CNC(=O)c1ccc(OC)c(OC)c1`, for which the “-logMIC” value in test [1] stood at 0.95; in test [2], 1.18; in test [3] it was 1.05; in test [4] it was 1.28; in test [5], 1.18. Further, the MIC in test [1] came to 22 µg/mL (≈ 113 µM); in test [2] it was 13 µg/mL (≈ 66.6 µM); in test [3], 17 µg/mL (≈ 87.1 µM); in test [4] it was 13 µg/mL (≈ 66.6 µM); in test [5], 12.5 µg/mL (≈ 64 µM).

On to `CCCCCCCOC(=O)c1ccc(OC)c(OC)c1`, for which the “-logMIC” value in test [1] came to 1.25; in test [2], 1.35; in test [3] it was 1.3; in test [4], 1.25; in test [5], 1.37. The MIC in test [1] stood at 16 µg/mL (≈ 57.1 µM); in test [2], 12.5 µg/mL (≈ 44.6 µM); in test [3], 14 µg/mL (≈ 49.9 µM); in test [4] it was 16 µg/mL (≈ 57.1 µM); in test [5], 12 µg/mL (≈ 42.8 µM).

Take `COc1ccc(C(=O)Nc2ccccc2)cc1OC`: the “-logMIC” value in test [1] is 1.05; in test [2], 1.25; in test [3] it was 1.04; in test [4], 1.2; in test [5], 1.29. Besides, the MIC worked out at 23 µg/mL (≈ 89.4 µM) in test [1]; 14 µg/mL (≈ 54.4 µM) in test [2]; 23 µg/mL (≈ 89.4 µM) in test [3]; 16 µg/mL (≈ 62.2 µM) in test [4]; 13 µg/mL (≈ 50.5 µM) in test [5].

Regarding `COc1ccc(C(=O)OCCC(C)C)cc1OC`, the “-logMIC” value in test [1] stood at 1.1; in test [2], 1.31; in test [3], 1.2; in test [4] it was 1.2; in test [5] it was 1.3. For the same compound, the MIC in test [1] is 20 µg/mL (≈ 79.3 µM); in test [2], 12.5 µg/mL (≈ 49.5 µM); in test [3], 16 µg/mL (≈ 63.4 µM); in test [4], 16 µg/mL (≈ 63.4 µM); in test [5], 12.5 µg/mL (≈ 49.5 µM).

For the compound `COc1ccc(C(=O)Nc2cccc(C)c2)cc1OC`, the “-logMIC” value amounted to 1.2 in test [1]; 1.31 in test [2]; 1.2 in test [3]; 1.42 in test [4]; 1.35 in test [5]. Moreover, the MIC in test [1] amounted to 17 µg/mL (≈ 62.7 µM); in test [2], 13 µg/mL (≈ 47.9 µM); in test [3], 17 µg/mL (≈ 62.7 µM); in test [4], 10 µg/mL (≈ 36.9 µM); in test [5] it was 12.5 µg/mL (≈ 46.1 µM).

With `COc1ccc(C(=O)Nc2cccc(O)c2)cc1OC`, the “-logMIC” value in test [1] is 1.2; in test [2], 1.26; in test [3], 1.16; in test [4], 1.36; in test [5] it was 1.36. Besides, the MIC was found to be 17 µg/mL (≈ 62.2 µM) in test [1]; 15 µg/mL (≈ 54.9 µM) in test [2]; 19 µg/mL (≈ 69.5 µM) in test [3]; 12 µg/mL (≈ 43.9 µM) in test [4]; 12 µg/mL (≈ 43.9 µM) in test [5].

As to `COc1ccc(C(=O)NCCO)cc1OC`, the “-logMIC” value in test [1] was found to be 1.04; in test [2] it was 1.18; in test [3], 1.08; in test [4], 1.29; in test [5], 1.29. Besides, the MIC was 21 µg/mL (≈ 93.2 µM) in test [1]; 15 µg/mL (≈ 66.6 µM) in test [2]; 19 µg/mL (≈ 84.4 µM) in test [3]; 11.5 µg/mL (≈ 51.1 µM) in test [4]; 11.5 µg/mL (≈ 51.1 µM) in test [5].

As to `CCCCCCOC(=O)c1ccc(OC)c(OC)c1`, the “-logMIC” value is listed as 1.2 in test [1]; 1.33 in test [2]; 1.22 in test [3]; 1.3 in test [4]; 1.28 in test [5]. Further, the MIC is 16.5 µg/mL (≈ 62 µM) in test [1]; 12.5 µg/mL (≈ 46.9 µM) in test [2]; 16 µg/mL (≈ 60.1 µM) in test [3]; 13 µg/mL (≈ 48.8 µM) in test [4]; 14 µg/mL (≈ 52.6 µM) in test [5].

`COC(=O)c1ccc(OC)c(OC)c1` [VERATRIC ACID METHYL ESTER]: the “-logMIC” value is listed as 1.04 in test [1]; 1.2 in test [2]; 1.04 in test [3]; 1.2 in test [4]; 1.15 in test [5]. Also, the minimal inhibitory concentration (MIC) is 18 µg/mL (≈ 91.7 µM) in test [1]; 12 µg/mL (≈ 61.2 µM) in test [2]; 18 µg/mL (≈ 91.7 µM) in test [3]; 12 µg/mL (≈ 61.2 µM) in test [4]; 14 µg/mL (≈ 71.4 µM) in test [5].

On to `CCCCCOC(=O)c1ccc(OC)c(OC)c1`, for which the “-logMIC” value in test [1] came out at 1.1; in test [2] it was 1.31; in test [3], 1.1; in test [4] it was 1.1; in test [5], 1.1. The MIC was 20 µg/mL (≈ 79.3 µM) in test [1]; 12.5 µg/mL (≈ 49.5 µM) in test [2]; 20 µg/mL (≈ 79.3 µM) in test [3]; 20 µg/mL (≈ 79.3 µM) in test [4]; 20 µg/mL (≈ 79.3 µM) in test [5].
